For one assay, the system named is HCC827. The assay can be described thus: Antiproliferative activity against human HCC827 cells assessed as reduction in cell viability incubated for 72 hrs by cell-titer glo assay relative to control. The format is functional. Put shortly:
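Cells seeded at 2000 cells/well, dosed next day with a range of concentrations (DMSO 0.2% as control), 72 h exposure, viability read by CellTiter-Glo luminescence. Dose–response curves and GR values derived with the online GR calculator. Two independent experiments, each in technical triplicate.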

In assay [1] the target is Activin receptor type-2B (Homo sapiens) (UniProt Q13705). Kind of assay: Binding affinity to wild-type human ACVR2B (H169 to D504 residues) expressed in bacterial expression system assessed as residual binding level at 1 uM by Kinomescan method relative to control. Put shortly: (§1)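 Active-site-directed KinomeScan competition binding panel covering 468 kinases, compound tested at 1 μM. Each readout is the kinase signal remaining with compound, expressed as a percentage of the DMSO control. […]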

In assay [2] the target is Calcium/calmodulin-dependent protein kinase type 1B (Homo sapiens) (UniProt Q6P2M8). The assay can be described thus: Binding affinity to wild-type human partial length CAMK1B (W9 to A311 residues) expressed in mammalian expression system assessed as residual binding level at 1 uM by Kinomescan method relative to control. Put shortly:
(§2)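 KinomeScan, an active site-directed competition binding panel of 468 kinases. The test compound was at 1 μM. The readout is remaining kinase binding as a percentage of the DMSO control. Scores above 35% were treated as weak binding and not listed.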

The target in assay [3] is Calcium/calmodulin-dependent protein kinase kinase 1 (Homo sapiens) (UniProt Q8N5S9). Kind of assay: Binding affinity to wild-type human partial length CAMKK1 (R65 to E414 residues) expressed in bacterial expression system assessed as residual binding level at 1 uM by Kinomescan method relative to control.
Chain of Calcium/calmodulin-dependent protein kinase kinase 1 (Homo sapiens) (Q8N5S9 whole entry, looked up, the tested form may be a part): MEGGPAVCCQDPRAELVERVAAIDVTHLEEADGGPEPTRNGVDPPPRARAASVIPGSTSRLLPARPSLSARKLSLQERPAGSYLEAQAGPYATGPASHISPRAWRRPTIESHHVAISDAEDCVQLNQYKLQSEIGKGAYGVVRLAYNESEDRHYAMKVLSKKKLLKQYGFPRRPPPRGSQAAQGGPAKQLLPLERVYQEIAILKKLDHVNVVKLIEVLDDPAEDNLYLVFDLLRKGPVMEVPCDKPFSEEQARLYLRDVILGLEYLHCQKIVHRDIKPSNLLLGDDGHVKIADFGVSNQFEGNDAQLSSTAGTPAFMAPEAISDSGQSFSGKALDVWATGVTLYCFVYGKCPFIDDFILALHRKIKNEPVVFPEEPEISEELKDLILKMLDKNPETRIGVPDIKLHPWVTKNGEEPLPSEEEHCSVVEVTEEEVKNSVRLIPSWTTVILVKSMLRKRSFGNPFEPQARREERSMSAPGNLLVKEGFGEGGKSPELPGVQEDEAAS
Assay [4] deals with Dual specificity tyrosine-phosphorylation-regulated kinase 2 (Homo sapiens) (UniProt Q92630). Kind of assay: Binding affinity to wild-type human full length DYRK2 (M1 to S528 residues) expressed in mammalian expression system assessed as residual binding level at 1 uM by Kinomescan method relative to control. Put shortly: as §1
Chain of Dual specificity tyrosine-phosphorylation-regulated kinase 2 (Homo sapiens) (Q92630 whole entry, the tested form may be a part): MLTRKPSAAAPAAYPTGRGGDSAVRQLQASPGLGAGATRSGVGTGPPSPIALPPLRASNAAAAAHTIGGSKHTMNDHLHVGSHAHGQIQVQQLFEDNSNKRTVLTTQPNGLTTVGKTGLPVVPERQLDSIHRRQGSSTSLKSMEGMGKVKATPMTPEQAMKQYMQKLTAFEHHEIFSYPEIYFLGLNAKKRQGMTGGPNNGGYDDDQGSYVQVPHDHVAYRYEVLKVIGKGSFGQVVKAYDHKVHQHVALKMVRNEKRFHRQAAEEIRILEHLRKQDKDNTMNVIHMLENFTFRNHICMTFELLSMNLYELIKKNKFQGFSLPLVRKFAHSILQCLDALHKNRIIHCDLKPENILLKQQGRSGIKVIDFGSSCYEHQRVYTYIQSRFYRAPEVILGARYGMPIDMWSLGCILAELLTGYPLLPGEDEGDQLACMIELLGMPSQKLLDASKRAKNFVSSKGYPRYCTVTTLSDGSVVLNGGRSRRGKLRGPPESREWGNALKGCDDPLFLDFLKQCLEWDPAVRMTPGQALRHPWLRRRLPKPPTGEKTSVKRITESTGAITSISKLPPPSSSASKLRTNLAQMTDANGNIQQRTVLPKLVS
Assay [5] concerns the target Tyrosine-protein kinase JAK1 (Homo sapiens) (UniProt P23458). Kind of assay: Binding affinity to wild-type human partial length JAK1 JH1 catalytic domain (V856 to K1154 residues) expressed in bacterial expression system assessed as residual binding level at 1 uM by Kinomescan method relative to control.
In assay [6] the target is Leukocyte tyrosine kinase receptor (Homo sapiens) (UniProt P29376). The assay can be described thus: Binding affinity to wild-type human partial length LTK (P422 to S744 residues) expressed in bacterial expression system assessed as residual binding level at 1 uM by Kinomescan method relative to control.
Assay [7] addresses Mitogen-activated protein kinase kinase kinase 1 (Homo sapiens) (UniProt Q13233). The assay can be described thus: Binding affinity to wild-type human partial length MAP3K1 (L1202 to W1512 residues) expressed in mammalian expression system assessed as residual binding level at 1 uM by Kinomescan method relative to control. Put shortly: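 Active-site-directed competition binding panel of 468 kinases (KinomeScan), compound at 1 μM. The read-out is kinase remaining bound, given as a percentage of the DMSO control. […]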

Assay [8] addresses Dual specificity mitogen-activated protein kinase kinase 2 (Homo sapiens) (UniProt P36507). Kind of assay: Binding affinity to wild-type human full length MEK2 (M1 to V400 residues) expressed in mammalian expression system assessed as residual binding level at 1 uM by Kinomescan method relative to control. Put shortly: as §2
The target in assay [9] is Serine/threonine-protein kinase NIM1 (Homo sapiens) (UniProt Q8IY84). Kind of assay: Binding affinity to wild-type human partial length NIM1 (Q44 to N355 residues) expressed in mammalian expression system assessed as residual binding level at 1 uM by Kinomescan method relative to control.
The target of assay [10] is 1-phosphatidylinositol 3-phosphate 5-kinase (Homo sapiens) (UniProt Q9Y2I7). The assay can be described thus: Binding affinity to wild-type human partial length PIKFYVE (F1512 to C2098 residues) expressed in mammalian expression system assessed as residual binding level at 1 uM by Kinomescan method relative to control.
The target of assay [11] is Phosphatidylinositol 5-phosphate 4-kinase type-2 beta (Homo sapiens) (UniProt P78356). The assay can be described thus: Binding affinity to wild-type human full length PIP5K2B (M1 to T416 residues) expressed in bacterial expression system assessed as residual binding level at 1 uM by Kinomescan method relative to control. Put shortly:
as §2

For assay [12], the target named is cAMP-dependent protein kinase catalytic subunit alpha (Homo sapiens) (UniProt P17612). Kind of assay: Binding affinity to wild-type human partial length PKAC-alpha (G10 to F351 residues) expressed in bacterial expression system assessed as residual binding level at 1 uM by Kinomescan method relative to control.
Assay [13] has as its target Serine/threonine-protein kinase N2 (Homo sapiens) (UniProt Q16513). Kind of assay: Binding affinity to wild-type human partial length PKN2 (E634 to C984 residues) expressed in bacterial expression system assessed as residual binding level at 1 uM by Kinomescan method relative to control.
For assay [14], the target named is Serine/threonine-protein kinase RIO2 (Homo sapiens) (UniProt Q9BVS4). Kind of assay: Binding affinity to wild-type human partial length RIOK2 (M1 to D313 residues) expressed in mammalian expression system assessed as residual binding level at 1 uM by Kinomescan method relative to control.
Chain of Serine/threonine-protein kinase RIO2 (Homo sapiens) (Q9BVS4 whole entry, looked up, the tested form may be a part): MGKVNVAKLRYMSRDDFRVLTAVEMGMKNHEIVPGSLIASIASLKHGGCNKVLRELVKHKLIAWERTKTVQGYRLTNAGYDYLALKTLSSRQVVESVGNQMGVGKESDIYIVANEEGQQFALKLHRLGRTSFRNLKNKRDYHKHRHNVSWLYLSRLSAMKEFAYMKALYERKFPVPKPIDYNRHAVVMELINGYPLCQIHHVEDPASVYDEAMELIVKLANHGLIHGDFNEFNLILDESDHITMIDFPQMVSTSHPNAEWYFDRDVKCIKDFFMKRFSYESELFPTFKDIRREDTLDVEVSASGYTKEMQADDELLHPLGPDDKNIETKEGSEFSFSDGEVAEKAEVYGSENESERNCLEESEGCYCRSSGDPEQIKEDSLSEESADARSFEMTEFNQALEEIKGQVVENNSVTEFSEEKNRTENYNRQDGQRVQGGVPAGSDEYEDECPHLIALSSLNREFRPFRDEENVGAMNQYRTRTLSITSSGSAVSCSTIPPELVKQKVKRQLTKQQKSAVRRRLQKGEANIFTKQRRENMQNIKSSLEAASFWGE
Assay [15] has as its target Dual serine/threonine and tyrosine protein kinase (Homo sapiens) (UniProt Q6XUX3). The assay can be described thus: Binding affinity to wild-type human full length RIPK5 (M1 to T929 residues) expressed in mammalian expression system assessed as residual binding level at 1 uM by Kinomescan method relative to control. Put shortly: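 Active-site-directed competition binding screen across a 468-kinase panel, run with the test compound at 1 μM. The read-out is the kinase signal remaining relative to a DMSO control, reported as a percentage. […]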

Assay [16] has as its target Serine/threonine-protein kinase SIK2 (Homo sapiens) (UniProt Q9H0K1). Kind of assay: Binding affinity to wild-type human full length SIK2 (M1 to N926 residues) expressed in bacterial expression system assessed as residual binding level at 1 uM by Kinomescan method relative to control. Put shortly: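 Active site-directed binding assay (KinomeScan) run across a 468-kinase panel, with the test compound at 1 μM. The read-out is the remaining kinase signal in the presence of compound, expressed as a percentage of the DMSO control. Scores above 35% were taken as weak binding and were not reported.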

Assay [17] addresses Serine/threonine-protein kinase 33 (Homo sapiens) (UniProt Q9BYT3). Kind of assay: Binding affinity to wild-type human full length STK33 (M1 to L514 residues) expressed in bacterial expression system assessed as residual binding level at 1 uM by Kinomescan method relative to control.
For assay [18], the target named is Tyrosine-protein kinase SYK (Homo sapiens) (UniProt P43405). The assay can be described thus: Binding affinity to wild-type human partial length SYK (D354 to N635 residues) expressed in bacterial expression system assessed as residual binding level at 1 uM by Kinomescan method relative to control.
Assay [19] deals with Serine/threonine-protein kinase 32C (Homo sapiens) (UniProt Q86UX6). Kind of assay: Binding affinity to wild-type human partial length YANK3 (M68 to G486 residues) expressed in bacterial expression system assessed as residual binding level at 1 uM by Kinomescan method relative to control.

Chain of Phosphatidylinositol 5-phosphate 4-kinase type-2 beta (Homo sapiens) (P78356 whole entry, the tested form may be a part): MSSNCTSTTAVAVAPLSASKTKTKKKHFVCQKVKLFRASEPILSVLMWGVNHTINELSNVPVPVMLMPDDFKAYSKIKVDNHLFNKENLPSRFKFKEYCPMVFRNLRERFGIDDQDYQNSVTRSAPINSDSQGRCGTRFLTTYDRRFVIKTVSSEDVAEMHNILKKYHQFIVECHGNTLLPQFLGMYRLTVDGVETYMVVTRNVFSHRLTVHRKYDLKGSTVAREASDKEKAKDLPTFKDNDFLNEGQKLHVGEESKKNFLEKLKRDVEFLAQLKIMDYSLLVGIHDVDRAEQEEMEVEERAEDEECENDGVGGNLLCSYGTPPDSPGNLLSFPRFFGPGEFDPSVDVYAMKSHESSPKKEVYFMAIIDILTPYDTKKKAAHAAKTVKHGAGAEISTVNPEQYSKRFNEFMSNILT
Chain of Mitogen-activated protein kinase kinase kinase 1 (Homo sapiens) (Q13233 whole entry, the tested form may be a part): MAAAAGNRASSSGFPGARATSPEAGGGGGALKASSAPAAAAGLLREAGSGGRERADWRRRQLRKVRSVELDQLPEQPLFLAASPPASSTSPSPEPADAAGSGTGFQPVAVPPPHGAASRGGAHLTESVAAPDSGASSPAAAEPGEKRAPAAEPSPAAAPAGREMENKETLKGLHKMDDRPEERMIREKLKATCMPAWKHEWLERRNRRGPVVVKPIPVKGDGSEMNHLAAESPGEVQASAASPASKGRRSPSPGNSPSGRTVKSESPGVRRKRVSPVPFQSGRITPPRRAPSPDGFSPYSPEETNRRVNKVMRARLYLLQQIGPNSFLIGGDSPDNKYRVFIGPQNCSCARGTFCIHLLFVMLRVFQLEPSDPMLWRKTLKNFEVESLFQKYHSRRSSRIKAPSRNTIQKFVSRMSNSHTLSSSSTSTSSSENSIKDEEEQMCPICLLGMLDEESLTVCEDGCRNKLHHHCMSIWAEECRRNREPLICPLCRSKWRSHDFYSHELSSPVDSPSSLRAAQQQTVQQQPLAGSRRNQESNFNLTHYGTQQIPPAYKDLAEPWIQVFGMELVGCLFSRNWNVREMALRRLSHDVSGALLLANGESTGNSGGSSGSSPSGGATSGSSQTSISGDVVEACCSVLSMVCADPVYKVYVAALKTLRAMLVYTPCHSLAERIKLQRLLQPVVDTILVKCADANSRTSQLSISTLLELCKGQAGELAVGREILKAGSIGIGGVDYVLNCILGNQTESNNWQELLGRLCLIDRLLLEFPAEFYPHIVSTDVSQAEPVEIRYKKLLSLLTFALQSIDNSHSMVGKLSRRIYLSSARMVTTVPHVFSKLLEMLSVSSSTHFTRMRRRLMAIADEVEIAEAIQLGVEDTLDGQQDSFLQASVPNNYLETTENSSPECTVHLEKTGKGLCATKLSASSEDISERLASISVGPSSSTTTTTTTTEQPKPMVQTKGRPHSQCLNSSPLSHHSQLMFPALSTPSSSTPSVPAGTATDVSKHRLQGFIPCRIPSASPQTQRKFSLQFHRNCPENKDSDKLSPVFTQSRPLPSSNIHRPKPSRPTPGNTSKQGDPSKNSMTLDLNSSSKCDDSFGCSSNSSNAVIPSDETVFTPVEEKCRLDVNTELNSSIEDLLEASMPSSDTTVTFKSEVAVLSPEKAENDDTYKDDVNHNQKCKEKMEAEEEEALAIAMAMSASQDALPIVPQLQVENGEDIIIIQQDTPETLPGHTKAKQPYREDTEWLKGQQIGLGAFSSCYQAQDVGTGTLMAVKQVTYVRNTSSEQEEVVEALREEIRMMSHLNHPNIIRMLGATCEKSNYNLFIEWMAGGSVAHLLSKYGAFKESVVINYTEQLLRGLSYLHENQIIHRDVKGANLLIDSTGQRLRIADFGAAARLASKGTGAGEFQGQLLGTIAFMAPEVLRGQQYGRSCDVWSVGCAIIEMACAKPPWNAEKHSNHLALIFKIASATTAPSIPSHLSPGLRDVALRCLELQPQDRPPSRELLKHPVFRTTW
Chain of Serine/threonine-protein kinase SIK2 (Homo sapiens) (Q9H0K1 whole entry, looked up, the tested form may be a part): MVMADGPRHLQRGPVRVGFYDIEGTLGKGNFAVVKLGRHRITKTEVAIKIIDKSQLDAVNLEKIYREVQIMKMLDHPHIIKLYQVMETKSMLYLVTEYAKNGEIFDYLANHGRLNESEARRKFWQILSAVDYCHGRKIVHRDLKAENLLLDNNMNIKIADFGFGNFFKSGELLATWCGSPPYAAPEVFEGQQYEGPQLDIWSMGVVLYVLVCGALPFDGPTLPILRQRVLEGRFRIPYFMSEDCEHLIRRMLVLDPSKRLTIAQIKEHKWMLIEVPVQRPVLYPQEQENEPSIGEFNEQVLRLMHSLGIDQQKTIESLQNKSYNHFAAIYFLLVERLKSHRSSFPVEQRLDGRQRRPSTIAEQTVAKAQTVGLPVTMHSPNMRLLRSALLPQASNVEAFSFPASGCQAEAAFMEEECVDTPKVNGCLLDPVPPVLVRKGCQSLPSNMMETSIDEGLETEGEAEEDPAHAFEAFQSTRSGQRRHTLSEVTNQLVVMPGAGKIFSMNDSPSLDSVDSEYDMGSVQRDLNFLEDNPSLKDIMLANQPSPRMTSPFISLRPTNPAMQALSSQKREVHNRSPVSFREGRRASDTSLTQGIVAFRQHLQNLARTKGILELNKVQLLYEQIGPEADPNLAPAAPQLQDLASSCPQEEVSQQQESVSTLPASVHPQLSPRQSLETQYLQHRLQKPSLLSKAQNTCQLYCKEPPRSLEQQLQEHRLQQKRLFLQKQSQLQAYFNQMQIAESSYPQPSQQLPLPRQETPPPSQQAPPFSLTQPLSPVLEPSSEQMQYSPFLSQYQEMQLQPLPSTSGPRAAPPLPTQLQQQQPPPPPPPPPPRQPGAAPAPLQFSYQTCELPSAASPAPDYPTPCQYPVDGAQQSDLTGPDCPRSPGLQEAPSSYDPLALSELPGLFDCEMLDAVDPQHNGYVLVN
Chain of Serine/threonine-protein kinase 33 (Homo sapiens) (Q9BYT3 whole entry, looked up, the tested form may be a part): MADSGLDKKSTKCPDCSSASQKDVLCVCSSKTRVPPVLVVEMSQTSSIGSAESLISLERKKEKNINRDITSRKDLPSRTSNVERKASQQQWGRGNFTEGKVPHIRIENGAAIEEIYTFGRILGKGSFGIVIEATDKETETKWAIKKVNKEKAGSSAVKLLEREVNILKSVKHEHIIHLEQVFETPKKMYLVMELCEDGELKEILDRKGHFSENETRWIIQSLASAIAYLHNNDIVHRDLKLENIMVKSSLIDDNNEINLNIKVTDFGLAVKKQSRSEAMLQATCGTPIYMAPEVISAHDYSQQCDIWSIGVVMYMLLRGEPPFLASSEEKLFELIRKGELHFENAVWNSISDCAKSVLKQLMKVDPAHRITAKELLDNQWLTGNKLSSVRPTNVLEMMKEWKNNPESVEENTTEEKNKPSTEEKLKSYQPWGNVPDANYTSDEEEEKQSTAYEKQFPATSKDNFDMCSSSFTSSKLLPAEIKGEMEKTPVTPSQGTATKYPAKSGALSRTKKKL

`C=CC(=O)Nc1ccccc1Nc1nc(Nc2ccc(N3CCN(C)CC3)cc2)ncc1C(=O)Nc1c(C)cccc1Cl`: in the assay with HCC827, the Emax is given as -0.6. The Activity in [1] came to 100%; in [2], 98%; in [3] it was 100%; in assay [4], 89%; in [5] it was 100%; in assay [6], 100%. The Activity in assay [7] was found to be 99%; in [8], 93%; in assay [9], 100%; in assay [10] it was 100%; in [11], 99%; in [12] it was 100%. The Activity in assay [13] came to 100%; in assay [14] it was 100%; in assay [15], 100%; in assay [16] it was 67%; in assay [17] it was 100%; in assay [18], 100%. Also, in [19], the Activity stood at 100%.

For the origin of these results see ChEMBL document CHEMBL4354843, “Structure-Based Design of a Potent and Selective Covalent Inhibitor for SRC Kinase That Targets a P-Loop Cysteine” (J Med Chem, 2020).
